# Measured values reported in ChEMBL document CHEMBL2046402, “The First Dual ChE/FAAH Inhibitors: New Perspectives for Alzheimer's Disease?” (ACS Med Chem Lett, 2012).
# Tests used:
# [1] = molecular target: T1, Fatty-acid amide hydrolase 1 (Rattus norvegicus, UniProt P97612); test: Inhibition of FAAH in rat brain membranes assessed as hydrolysis of [14C]-anandamide after 30 mins; assay type: cell membranes
# T1 sequence (P97612 whole entry): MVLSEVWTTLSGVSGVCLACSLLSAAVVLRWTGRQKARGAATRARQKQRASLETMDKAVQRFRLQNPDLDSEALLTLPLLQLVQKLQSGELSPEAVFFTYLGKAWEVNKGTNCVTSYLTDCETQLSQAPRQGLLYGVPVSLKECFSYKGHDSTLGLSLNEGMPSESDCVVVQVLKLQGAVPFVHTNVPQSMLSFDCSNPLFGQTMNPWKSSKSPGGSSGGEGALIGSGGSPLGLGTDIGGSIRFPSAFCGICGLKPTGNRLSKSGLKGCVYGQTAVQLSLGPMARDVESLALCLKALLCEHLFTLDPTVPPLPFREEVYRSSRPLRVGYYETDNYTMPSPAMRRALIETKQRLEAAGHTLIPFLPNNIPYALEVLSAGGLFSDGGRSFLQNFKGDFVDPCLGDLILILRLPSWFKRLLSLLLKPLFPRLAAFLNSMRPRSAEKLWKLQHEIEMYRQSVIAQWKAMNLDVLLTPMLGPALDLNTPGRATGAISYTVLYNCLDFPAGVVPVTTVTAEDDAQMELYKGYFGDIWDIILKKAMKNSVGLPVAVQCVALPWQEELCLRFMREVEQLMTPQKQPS
# Method in brief: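 Rat brain membrane FAAH; activity read as hydrolysis of anandamide, with the inhibitor added without preincubation (pit = 0). Values are reported as IC50.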
# [2] = molecular target: T1, Fatty-acid amide hydrolase 1; test: Inhibition of FAAH in rat brain membranes assessed as hydrolysis of [14C]-anandamide preincubated for 20 mins before [14C]-anandamide addition measured after 30 mins; assay type: cell membranes
# Method in brief: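 Rat brain membrane FAAH; the inhibitor was preincubated with the enzyme for 20 min before anandamide hydrolysis was measured. Values are reported as IC50.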
# Acetylcholinesterase [3] = molecular target: T2, Acetylcholinesterase (Homo sapiens, UniProt P22303); test: Inhibition of human recombinant AChE using acetylthiocholine iodide as substrate preincubated for 120 mins before substrate addition by Ellman's method
# T2 sequence (P22303 whole entry): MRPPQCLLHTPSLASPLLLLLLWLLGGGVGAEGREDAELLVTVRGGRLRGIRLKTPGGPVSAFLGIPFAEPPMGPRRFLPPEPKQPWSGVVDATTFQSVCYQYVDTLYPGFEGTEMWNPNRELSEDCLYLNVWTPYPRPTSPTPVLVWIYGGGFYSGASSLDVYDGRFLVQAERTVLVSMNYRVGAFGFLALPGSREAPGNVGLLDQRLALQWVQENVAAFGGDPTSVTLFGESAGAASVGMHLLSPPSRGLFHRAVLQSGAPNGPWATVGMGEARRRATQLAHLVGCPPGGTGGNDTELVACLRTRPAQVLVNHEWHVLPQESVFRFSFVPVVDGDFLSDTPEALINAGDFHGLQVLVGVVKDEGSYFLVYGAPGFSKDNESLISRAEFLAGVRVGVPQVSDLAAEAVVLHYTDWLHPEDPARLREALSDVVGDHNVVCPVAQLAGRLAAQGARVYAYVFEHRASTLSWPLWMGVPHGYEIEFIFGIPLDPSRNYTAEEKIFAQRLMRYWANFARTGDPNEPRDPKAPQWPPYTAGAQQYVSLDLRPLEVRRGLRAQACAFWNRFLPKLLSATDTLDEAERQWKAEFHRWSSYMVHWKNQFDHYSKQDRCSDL
# Acetylcholinesterase [4] = molecular target: T2, Acetylcholinesterase; test: Inhibition of human recombinant AChE using acetylthiocholine iodide as substrate by Ellman's method; conditions: TDE = time-dependent effect
# Cholinesterase [5] = molecular target: T3, Cholinesterase (Homo sapiens, UniProt P06276); test: Inhibition of human serum BuChE using butyrylthiocholine iodide as substrate by Ellman's method; conditions: TDE = time-dependent effect
# T3 sequence (P06276 whole entry): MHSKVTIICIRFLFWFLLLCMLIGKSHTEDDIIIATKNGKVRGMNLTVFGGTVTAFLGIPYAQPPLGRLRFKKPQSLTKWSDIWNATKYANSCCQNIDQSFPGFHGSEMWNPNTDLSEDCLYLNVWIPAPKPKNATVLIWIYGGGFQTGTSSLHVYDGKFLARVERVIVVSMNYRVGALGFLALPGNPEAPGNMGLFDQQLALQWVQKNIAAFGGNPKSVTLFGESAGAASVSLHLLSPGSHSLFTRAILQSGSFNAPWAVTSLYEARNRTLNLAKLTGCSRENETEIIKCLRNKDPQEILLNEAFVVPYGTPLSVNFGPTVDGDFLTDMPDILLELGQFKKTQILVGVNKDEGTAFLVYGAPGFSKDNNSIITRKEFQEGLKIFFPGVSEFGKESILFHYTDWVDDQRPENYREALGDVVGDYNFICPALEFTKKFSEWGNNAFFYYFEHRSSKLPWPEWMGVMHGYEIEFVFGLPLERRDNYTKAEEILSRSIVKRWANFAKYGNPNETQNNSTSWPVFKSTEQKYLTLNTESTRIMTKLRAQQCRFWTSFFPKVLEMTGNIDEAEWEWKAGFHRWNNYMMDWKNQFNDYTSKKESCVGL
# [6] = molecular target: T4, Fatty-acid amide hydrolase 1 (Homo sapiens, UniProt O00519); test: Inhibition of human recombinant FAAH in assessed as hydrolysis of [14C]-anandamide preincubated for 20 mins before [14C]-anandamide addition measured after 30 mins
# T4 sequence (O00519 whole entry): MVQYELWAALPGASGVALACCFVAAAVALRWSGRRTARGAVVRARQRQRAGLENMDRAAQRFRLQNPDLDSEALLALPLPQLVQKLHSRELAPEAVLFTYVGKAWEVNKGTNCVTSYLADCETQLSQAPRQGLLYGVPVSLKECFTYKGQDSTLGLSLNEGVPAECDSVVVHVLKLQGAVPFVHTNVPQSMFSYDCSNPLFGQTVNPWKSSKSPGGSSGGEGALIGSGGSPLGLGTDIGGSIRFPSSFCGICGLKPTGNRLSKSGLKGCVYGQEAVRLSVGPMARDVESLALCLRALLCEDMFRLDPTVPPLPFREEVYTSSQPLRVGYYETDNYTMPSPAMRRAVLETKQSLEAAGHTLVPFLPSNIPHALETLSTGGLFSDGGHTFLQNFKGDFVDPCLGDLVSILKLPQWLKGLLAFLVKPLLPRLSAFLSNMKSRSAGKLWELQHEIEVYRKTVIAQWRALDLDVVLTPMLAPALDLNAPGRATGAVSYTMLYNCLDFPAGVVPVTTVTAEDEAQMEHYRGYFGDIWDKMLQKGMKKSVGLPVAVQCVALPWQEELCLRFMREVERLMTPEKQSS
# Method in brief: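 Human recombinant FAAH; the inhibitor was preincubated for 20 min before anandamide hydrolysis was measured. Values are reported as IC50.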
# Cholinesterase [7] = molecular target: T3, Cholinesterase; test: Inhibition of human serum BuChE using butyrylthiocholine iodide as substrate preincubated for 15 mins before substrate addition by Ellman's method
# Cholinesterase [8] = molecular target: T3, Cholinesterase; test: Reversible inhibition of human serum BuChE using butyrylthiocholine iodide as substrate assessed as recovery of enzyme activity after 48 hrs by Ellman's method; set-up: scale not given: the % may be the effect or the level left
# Acetylcholinesterase [9] = molecular target: T2, Acetylcholinesterase; test: Reversible inhibition of human recombinant AChE using acetylthiocholine iodide as substrate assessed as recovery of enzyme activity after 48 hrs by Ellman's method; set-up: scale not given: the % may be the effect or the level left
structure (smiles),measurement,setting,value
CCCCCCCNC(=O)Oc1cccc(CN(C)CCCOc2ccc3c(=O)c4cccnc4oc3c2)c1,IC50,[1],2210 nM
same,IC50,[2],400 nM
CCCCCCCNC(=O)Oc1cccc(CN(C)CCCOc2ccc3c(=O)c4ccccc4oc3c2)c1,IC50,[1],3620 nM
same,IC50,[2],110 nM
CN(CCCOc1ccc2c(=O)c3cccnc3oc2c1)Cc1cccc(OC(=O)NCCCCCc2ccccc2)c1,IC50,Acetylcholinesterase [3],89.5 nM
same,inhibition,Acetylcholinesterase [4],tde
same,inhibition,Cholinesterase [5],tde
same,IC50,[1],370 nM
same,IC50,[2],40 nM
same,IC50,[6],520 nM
same,IC50,Cholinesterase [7],1.71 nM
CN(CCCOc1ccc2ccc(=O)oc2c1)Cc1cccc(OC(=O)NCCCCCc2ccccc2)c1,IC50,Acetylcholinesterase [3],74.9 nM
same,inhibition,Acetylcholinesterase [4],tde
same,Activity,Cholinesterase [8],83%
same,inhibition,Cholinesterase [5],tde
same,IC50,[1],280 nM
same,IC50,[2],50 nM
same,Activity,Acetylcholinesterase [9],30%
same,IC50,[6],2260 nM
same,IC50,Cholinesterase [7],1.57 nM
CCCCNC(=O)Oc1cccc(CN(C)CCCOc2ccc3ccc(=O)oc3c2)c1,IC50,[1],8680 nM
CCCCNC(=O)Oc1cccc(CN(C)CCCOc2ccc3c(=O)c4cccnc4oc3c2)c1,IC50,[1],4230 nM
same,IC50,[2],1400 nM
CCCCCCNC(=O)Oc1cccc(CN(C)CCCOc2ccc3c(=O)c4ccccc4oc3c2)c1,IC50,[1],4290 nM
same,IC50,[2],290 nM
CCCCNC(=O)Oc1cccc(CN(C)CCCOc2ccc3c(=O)cc(-c4ccccc4)oc3c2)c1,IC50,[1],5540 nM
same,IC50,[2],800 nM
CCCNC(=O)Oc1cccc(CN(C)CCCOc2ccc3c(=O)c4ccccc4oc3c2)c1,IC50,[1],9280 nM
same,IC50,[2],100 nM
CNC(=O)Oc1cccc(CN(C)CCCCCCCOc2ccc(-c3cc4ccccc4oc3=O)cc2)c1,IC50,[1],9200 nM
CN(CCCOc1ccc2ccc(=O)oc2c1)Cc1cccc(OC(=O)NCCCCCCCN2CCOCC2)c1,IC50,Acetylcholinesterase [3],119 nM
same,inhibition,Acetylcholinesterase [4],tde
same,inhibition,Cholinesterase [5],tde
same,IC50,[1],5590 nM
same,IC50,[2],1820 nM
same,IC50,[6],14800 nM
same,IC50,Cholinesterase [7],11.2 nM
CN(CCCOc1ccc2c(=O)c3cccnc3oc2c1)Cc1cccc(OC(=O)NCCCCCCCN2CCOCC2)c1,IC50,Acetylcholinesterase [3],139 nM
same,inhibition,Acetylcholinesterase [4],tde
same,inhibition,Cholinesterase [5],tde
same,IC50,[1],4310 nM
same,IC50,[2],2710 nM
same,IC50,[6],39000 nM
same,IC50,Cholinesterase [7],27.6 nM
CCCCCCCNC(=O)Oc1cccc(CN(C)CCCOc2ccc3ccc(=O)oc3c2)c1,IC50,[1],620 nM
same,IC50,[2],170 nM
CCCCCCCNC(=O)Oc1cccc(CN(C)CCCOc2ccc3c(=O)cc(-c4ccccc4)oc3c2)c1,IC50,[1],6810 nM
